Drawing on ChEMBL document CHEMBL1687811, “Outbreak of meropenem-resistant Serratia marcescens comediated by chromosomal AmpC beta-lactamase overproduction and outer membrane protein loss” (2010), this text covers MIC for nine compounds.

The test system of test [1] is Serratia marcescens. The experiment in a line: Antimicrobial activity against Serratia marcescens ATCC 8100 by agar dilution method. The test is classed as functional. The gist of the method: (§1)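 MICs by agar dilution following CLSI guidelines, with E. coli ATCC 25922 and P. aeruginosa ATCC 27853 as MIC reference strains. Where an inhibitor was added, boronic acid or cloxacillin served as the AmpC inhibitor.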
For orientation: In agar dilution the substance is mixed into plates at graded concentrations.

For test [2], the system named is Serratia marcescens. As to the kind of experiment: Antimicrobial activity against beta-lactamase AmpC producing meropenem-resistant Serratia marcescens by agar dilution method. Format: functional. The gist of the method:
(§2)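 MICs by agar dilution following CLSI guidelines, with E. coli ATCC 25922 and P. aeruginosa ATCC 27853 as MIC reference strains. Where added, clavulanic acid served as the ESBL inhibitor and phenyl-arginine-β-naphthylamide as the efflux-pump inhibitor, each incorporated into the susceptibility test.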

Test [3] has as its system Serratia marcescens. As to the kind of experiment: Antimicrobial activity against beta-lactamase ompC intact/ompF deficient Serratia marcescens isolate YMC0579 by agar dilution method. Format: functional. The gist of the method: as §2
Test [4] deals with Serratia marcescens. The experiment in a line: Antimicrobial activity against beta-lactamase ompC intact/ompF deficient Serratia marcescens isolate YMC0573 by agar dilution method. The test is classed as functional. The gist of the method: as §2
For test [5], the system named is Serratia marcescens. As to the kind of experiment: Antimicrobial activity against Serratia marcescens ATCC 8100 by agar dilution method in presence of 250 ug/ml of cloxacillin. Format: functional. The gist of the method: as §1
Test [6] deals with Serratia marcescens. As to the kind of experiment: Antimicrobial activity against Serratia marcescens ATCC 8100 by agar dilution method in presence of 20 ug/ml of phenyl-arginine-beta-naphthylamide. The test is classed as functional. The gist of the method: as §2
For test [7], the system named is Serratia marcescens. The experiment in a line: Antimicrobial activity against beta-lactamase ompC intact/ompF deficient Serratia marcescens isolate YMC0584 by agar dilution method. Format: functional. The method in brief:
as §2

For test [8], the system named is Escherichia coli. As to the kind of experiment: Antimicrobial activity against azide-resistant Escherichia coli J53 by agar dilution method in presence 4 ug/ml of clavulanic acid. The test is classed as functional. The gist of the method:
as §2

Test [9] concerns Serratia marcescens. The experiment in a line: Antimicrobial activity against beta-lactamase AmpC producing meropenem-resistant Serratia marcescens by agar dilution method in presence of 4 ug/ml of clavulanic acid. The test is classed as functional. The method in brief: as §2
Test [10] relates to Serratia marcescens. The experiment in a line: Antimicrobial activity against beta-lactamase ompC intact/ompF deficient Serratia marcescens isolate YMC0583 by agar dilution method. Format: functional. The gist of the method: as §2
Test [11] deals with Serratia marcescens. The experiment in a line: Antimicrobial activity against beta-lactamase ompC intact/ompF deficient Serratia marcescens isolate YMC0582 by agar dilution method. Format: functional. The method in brief:
as §2

Test [12] has as its system Serratia marcescens. The experiment in a line: Antimicrobial activity against beta-lactamase ompC intact/ompF deficient Serratia marcescens isolate YMC0570 by agar dilution method. Format: functional. The gist of the method:
as §2

Test [13] relates to Serratia marcescens. The experiment in a line: Antimicrobial activity against beta-lactamase ompC intact/ompF deficient Serratia marcescens isolate YMC0566 by agar dilution method. Format: functional. The gist of the method:
as §2

The subject of test [14] is Serratia marcescens. The experiment in a line: Antimicrobial activity against Serratia marcescens ATCC 8100 by agar dilution method in presence of 300 ug/ml of boronic acid. The test is classed as functional. The method in brief: as §1
Test [15] concerns Serratia marcescens. As to the kind of experiment: Antimicrobial activity against Serratia marcescens ATCC 8100 by agar dilution method in presence of 4 ug/ml of clavulanic acid. The test is classed as functional. The gist of the method: as §2
The subject of test [16] is Serratia marcescens. The experiment in a line: Antimicrobial activity against beta-lactamase ompC intact/ompF deficient Serratia marcescens isolate YMC0564 by agar dilution method. The test is classed as functional. The gist of the method: as §2
Test [17] concerns Serratia marcescens. The experiment in a line: Antimicrobial activity against beta-lactamase ompC intact/ompF deficient Serratia marcescens isolate YMC0547 by agar dilution method. The test is classed as functional. The method in brief:
as §2

Test [18] concerns Serratia marcescens. The experiment in a line: Antimicrobial activity against beta-lactamase ompC/ompF deficient Serratia marcescens ATCC 8100 by agar dilution method. The test is classed as functional.
Test [19] concerns Escherichia coli. The experiment in a line: Antimicrobial activity against azide-resistant Escherichia coli J53 by agar dilution method.

Values after ≈ are worked out from the molar mass of the structure shown.

Turning to `C[C@H]1[C@H](NC(=O)/C(=N\OC(C)(C)C(=O)O)c2csc(N)n2)C(=O)N1S(=O)(=O)O` [AZTREONAM], the MIC against Serratia marcescens [1] was 64 µg/mL (≈ 147 µM); with Serratia marcescens [2] it was 8 µg/mL (≈ 18.4 µM).

As to `C[C@@H](O)[C@H]1C(=O)N2C(C(=O)O)=C(SCCNC=N)C[C@H]12` [IMIPENEM ANHYDROUS], the MIC in the test on Serratia marcescens [3] is 4 µg/mL (≈ 13.4 µM); in the test on Serratia marcescens [4], 4 µg/mL (≈ 13.4 µM); in the test on Serratia marcescens [5], 0.094 µg/mL; with Serratia marcescens [6], 4 µg/mL; against Serratia marcescens [1], 4 µg/mL (≈ 13.4 µM); with Serratia marcescens [7] it was 8 µg/mL (≈ 26.7 µM). Also, the MIC with Escherichia coli [8] is 0.12 µg/mL; with Serratia marcescens [9], 0.06 µg/mL; in the test on Serratia marcescens [10] it was 4 µg/mL (≈ 13.4 µM); against Serratia marcescens [11], 4 µg/mL (≈ 13.4 µM); in the test with Serratia marcescens [12], 4 µg/mL (≈ 13.4 µM); with Serratia marcescens [13] it was 4 µg/mL (≈ 13.4 µM). The MIC stood at 0.5 µg/mL in the test on Serratia marcescens [14]; 4 µg/mL with Serratia marcescens [15]; 0.12 µg/mL (≈ 0.401 µM) in the test on Serratia marcescens [2]; 4 µg/mL (≈ 13.4 µM) against Serratia marcescens [16]; 8 µg/mL (≈ 26.7 µM) against Serratia marcescens [17]; 0.02 µg/mL (≈ 0.0668 µM) against Serratia marcescens [18].

Regarding `CO[C@@]1(NC(=O)Cc2cccs2)C(=O)N2C(C(=O)O)=C(COC(N)=O)CS[C@@H]21` [CEFOXITIN], the MIC was more than 256 µg/mL in the test on Serratia marcescens [1], 4 µg/mL (≈ 9.36 µM) against Escherichia coli [19] and 4 µg/mL (≈ 9.36 µM) in the test on Serratia marcescens [2].

As for `CC(C)(O/N=C(\C(=O)N[C@@H]1C(=O)N2C(C(=O)[O-])=C(C[n+]3ccccc3)CS[C@H]12)c1csc(N)n1)C(=O)O` [CEFTAZIDIME], the MIC against Serratia marcescens [1] was 128 µg/mL (≈ 234 µM); with Escherichia coli [19], 0.25 µg/mL (≈ 0.457 µM); in the test with Serratia marcescens [2] it was 2 µg/mL (≈ 3.66 µM).

As to `CO/N=C(\C(=O)N[C@@H]1C(=O)N2C(C(=O)O)=C(COC(C)=O)CS[C@H]12)c1csc(N)n1` [CEFOTAXIME], the values for the MIC with Serratia marcescens [1], against Escherichia coli [19] and with Serratia marcescens [2] were more than 256 µg/mL, not above 0.12 µg/mL and 32 µg/mL (≈ 70.3 µM), respectively.

As to `C[C@@H](O)[C@H]1C(=O)N2C(C(=O)O)=C(S[C@@H]3CN[C@H](C(=O)N(C)C)C3)[C@H](C)[C@H]12` [MEROPENEM], the MIC against Serratia marcescens [3] is 16 µg/mL (≈ 41.7 µM); against Serratia marcescens [4], 16 µg/mL (≈ 41.7 µM); in the test with Serratia marcescens [5] it was 0.008 µg/mL; in the test with Serratia marcescens [6], 8 µg/mL; in the test with Serratia marcescens [1] it was 16 µg/mL (≈ 41.7 µM); in the test on Serratia marcescens [7], 16 µg/mL (≈ 41.7 µM). Further, the MIC in the test with Escherichia coli [8] came out at 0.015 µg/mL; with Serratia marcescens [9] it was 0.015 µg/mL; in the test on Serratia marcescens [10], 16 µg/mL (≈ 41.7 µM); against Serratia marcescens [11], 16 µg/mL (≈ 41.7 µM); with Escherichia coli [19], 0.03 µg/mL (≈ 0.0782 µM); against Serratia marcescens [12], 16 µg/mL (≈ 41.7 µM). Besides, the MIC with Serratia marcescens [13] turned out to be 16 µg/mL (≈ 41.7 µM); in the test with Serratia marcescens [14], 1 µg/mL; in the test on Serratia marcescens [15] it was 16 µg/mL; in the test with Serratia marcescens [2], 0.015 µg/mL (≈ 0.0391 µM); against Serratia marcescens [16], 16 µg/mL (≈ 41.7 µM); in the test with Serratia marcescens [17], 32 µg/mL (≈ 83.4 µM). This compound had an MIC in the test on Serratia marcescens [18] of 0.25 µg/mL (≈ 0.652 µM).

With GENTAMICIN, the results for the MIC with Serratia marcescens [1] and against Serratia marcescens [2] were more than 256 µg/mL and 32 µg/mL, respectively.

As to `CCN1CCN(C(=O)N[C@@H](C(=O)N[C@@H]2C(=O)N3[C@@H]2SC(C)(C)[C@@H]3C(=O)O)c2ccccc2)C(=O)C1=O` [PIPERACILLIN], the MIC in the test with Serratia marcescens [1] was more than 256 µg/mL; with Escherichia coli [19], 1 µg/mL (≈ 1.93 µM); in the test with Serratia marcescens [2], more than 256 µg/mL.

Turning to `O=C(O)c1cn(C2CC2)c2cc(N3CCNCC3)c(F)cc2c1=O` [CIPROFLOXACIN], the values for the MIC in the test on Serratia marcescens [1] and in the test on Serratia marcescens [2] were 8 µg/mL (≈ 24.1 µM) and not above 0.12 µg/mL, respectively.

Broadly, the MIC is the lowest concentration found to suppress growth.
